Our source for the residual activity, K2 and Ki values is ChEMBL document CHEMBL1122205, “Catechol O-methyltransferase. 12. Affinity labeling the active site with the oxidation products of 5,6-dihydroxyindole” (J Med Chem, 1982).

The structures appear in SMILES notation.

The target in assay [1] is T1, Catechol O-methyltransferase (Rattus norvegicus) (UniProt P22734).
T1 sequence (whole entry): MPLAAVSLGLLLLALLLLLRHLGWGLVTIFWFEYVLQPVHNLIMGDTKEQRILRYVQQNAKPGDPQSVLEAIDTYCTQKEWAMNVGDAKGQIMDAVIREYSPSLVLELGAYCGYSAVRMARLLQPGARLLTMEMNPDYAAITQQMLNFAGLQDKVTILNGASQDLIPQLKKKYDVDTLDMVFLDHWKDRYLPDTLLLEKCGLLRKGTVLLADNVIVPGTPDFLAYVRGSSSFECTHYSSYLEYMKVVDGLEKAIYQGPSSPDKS
Kind of assay: Compound was evaluated for its ability to inactivate Catechol O-methyltransferase before dialysis. The essentials:
(§1)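 Purified rat liver COMT preincubated 60 min at 37 °C with inhibitor (0.5 mM), MgCl2 1.20 mM, phosphate buffer pH 7.60. Residual activity relative to unpreincubated controls (dialyzed 24 h for post-dialysis line); duplicate means.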

The target of assay [2] is T1, Catechol O-methyltransferase (Rattus norvegicus). Put plainly: Evaluated for its ability to inactivate Catechol O-methyltransferase under aerobic conditions, after 60 min at 37 degree. C. More on the design: concentration or dose not given beside the values. The procedure, abridged: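 Aerobic preincubation of purified rat liver COMT with inhibitor (0.5 mM), MgCl2 1.20 mM, phosphate buffer pH 7.60 for 60 min at 37 °C. Residual activity versus controls assayed directly after inhibitor addition; duplicate means.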

The target is the same in assay [3]. Put plainly: Evaluated for its ability to inactivate Catechol O-methyltransferase under anaerobic conditions, after 60 min at 37 degree. C. More on the design: concentration or dose not given beside the values. The procedure, abridged: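 Anaerobic variant: preincubation (inhibitor 0.5 mM, MgCl2 1.20 mM, phosphate pH 7.60, purified rat liver COMT, 60 min, 37 °C) in sealed ampules under nitrogen, inhibitor stocks in deoxygenated water, samples withdrawn by syringe and assayed in ampules under nitrogen.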

The target is the same in assay [4]. Put plainly: (§2) Kinetic constants for the inactivation of Catechol O-methyltransferase by the compound.
Assay [5] shares this target. Kind of assay: Compound was evaluated for its ability to inactivate Catechol O-methyltransferase after dialysis. The essentials:
as §1

Assay [6] has as its target T2, Catechol O-methyltransferase (Rattus norvegicus, UniProt P22734).
T2 sequence (P22734 whole entry): T1 sequence (whole entry)
The assay is described as §2.

Assay [7] concerns the target T1, Catechol O-methyltransferase (Rattus norvegicus). Kind of assay: Kinetic constants for the inactivation of cCatechol O-methyltransferase by the compound.

On to `Cc1c(O)c(O)c(C)c2[nH]ccc12`, for which the residual activity in assay [1] turned out to be 322 c.p.m; in assay [2], 4.5%; in assay [3], 96%; in assay [5], 212 c.p.m. The compound also registered a K2 in assay [4] of 1.12 min⁻¹. In addition, the Ki in assay [6] is 7.26 mM.

Consider `Cc1c(O)c(O)cc2cc[nH]c12`, for which the residual activity amounted to 277 c.p.m in assay [1], 0% in assay [2], 84% in assay [3] and 262 c.p.m in assay [5]. Further, the K2 in assay [4] was determined as 0.16 min⁻¹. For the same compound, the Ki in assay [6] is 1.14 mM.

Take `Oc1cc2cc[nH]c2cc1O`: the residual activity in assay [1] is 282 c.p.m; in assay [2], 0%; in assay [3], 96%; in assay [5], 228 c.p.m. The compound also showed a K2 in assay [4] of 0.55 min⁻¹. Further, in assay [6], the Ki is 3.46 mM.

`Cc1c(O)c(O)cc2[nH]ccc12`: the residual activity in assay [1] was 396 c.p.m; in assay [2], 0%; in assay [3], 81%; in assay [5] it was 351 c.p.m. In addition, the K2 in assay [7] came out at 0.47 min⁻¹. For the same compound, in assay [6], the Ki came out at 15.2 mM.

`NCCc1c[nH]c2cc(O)c(O)cc12`: the residual activity in assay [1] turned out to be 242 c.p.m; in assay [2] it was 0%; in assay [3] it was 89%; in assay [5], 232 c.p.m. The compound further gave a K2 in assay [4] of 0.086 min⁻¹. Besides, in assay [6], the Ki amounted to 0.328 mM.
